Consider 20 compounds from ChEMBL document CHEMBL1157856, “Novel quinoline and naphthalene derivatives as potent antimycobacterial agents” (2010).

By inhibition is commonly meant the share of the control response that was lost under treatment. Low values mean a weak effect, high ones a strong effect.

What all share (assay type): functional
The test system of test [1] is Mycobacterium tuberculosis. Briefly: Antimycobacterial activity against Mycobacterium tuberculosis H37Rv at 6.25 ug/ml by BACTEC 460. Conditions: for inhibition at 6.25 µg/mL: Mycobacterium tuberculosis, H37Rv.
Test [2] has as its system U-937. Briefly: Cytotoxicity against human U937 cells assessed as cell viability at 1 ug/ml after 24 hrs by MTT assay. To be noted: U-937, 24 h, read-out: Activity. In a few lines: (§1)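 U937 human monocytic cells seeded at 1 × 10⁵ cells/mL and allowed to adhere for 1 h at 37 °C under 5% CO₂. Non-adherent cells were rinsed off with RPMI 1640. Adherent cells were exposed in triplicate to compound, medium alone (live control) or 3% Tween 20 (dead control). MTT (5 mg/mL stock in PBS) was added for 3 h at 37 °C. Formazan was dissolved in 0.4 M HCl/isopropanol and A600 read. Values given as percent viability.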
For orientation: Tetrazolium assays rely on reduction of a dye to a coloured formazan, in cell work by metabolically active cells.

The subject of test [3] is U-937. In words: Cytotoxicity against human U937 cells assessed as cell viability at 1 ug/ml after 72 hrs by MTT assay. Conditions: U-937, 72 h, read-out: Activity. The method, boiled down:
as §1

Test [4] relates to U-937. In words: Cytotoxicity against human U937 cells assessed as cell viability at 10 ug/ml after 24 hrs by MTT assay. To be noted: U-937, 24 h, read-out: Activity. The method, boiled down: as §1
In test [5] the test system is U-937. In words: Cytotoxicity against human U937 cells assessed as cell viability at 10 ug/ml after 72 hrs by MTT assay. Conditions: U-937, 72 h, read-out: Activity. The method, boiled down: as §1

On to `OC(COC(c1ccccc1)c1cccc2ccccc12)CN1CCN(c2ccc(Cl)cc2)CC1` (stereo unspecified), for which, in test [1], at 6.25 µg/mL the inhibition was 5%.
Regarding `Cc1cc(C(OCC(O)CNCCN)c2ccncc2)c2cc(Br)ccc2n1` (stereo unspecified), in test [1], the inhibition at 6.25 µg/mL stood at 5%.
For `COCCNCC(O)COC(c1ccncc1)c1cc(C)nc2ccc(Br)cc12` (stereo unspecified), the inhibition at 6.25 µg/mL in test [1] amounted to 19%.
Compound `Cc1cc(C(OCC(O)CN2CCN(c3ccccn3)CC2)c2ccncc2)c2cc(Br)ccc2n1` (stereo unspecified) came in with an inhibition at 6.25 µg/mL in test [1] of 4%.
As for `COc1cccc(N2CCN(CC(O)COC(c3ccccc3)c3cccc4ccccc34)CC2)c1` (stereo unspecified), the viability at 1 µg/mL with U-937 [2] and with U-937 [3] was 100% in each case. In addition, the viability at 10 µg/mL turned out to be 82% in the test on U-937 [4] and 63% in the test with U-937 [5]. The inhibition at 6.25 µg/mL in test [1] is 99%.
`Cc1cc(C(OCC(O)Cn2cccn2)c2ccncc2)c2cc(Br)ccc2n1` (stereo unspecified) came in with an inhibition at 6.25 µg/mL in test [1] of 9%.
The compound `Cc1cc(C(OCC(O)CN(C)CCO)c2ccncc2)c2cc(Br)ccc2n1` (stereo unspecified) had an inhibition at 6.25 µg/mL in test [1] of 13%.
As to `Cc1cc(C(OCC(O)CNc2ncn[nH]2)c2ccncc2)c2cc(Br)ccc2n1` (stereo in doubt; 13) [1-(1H-1,2,4-TRIAZOL-5-YLAMINO)-3-((6-BROMO-2-METHYLQUINOLIN-4-YL)(PYRIDIN-4-YL)METHOXY)PROPAN-2-OL (STRUCTURAL MIX)], the “inhibition (INH)” value in test [1] was 15%.
`OC(COC(c1ccccc1)c1cccc2ccccc12)CN1CCN(c2ccc(Cl)c(Cl)c2)CC1` (stereo unspecified) gave an inhibition at 6.25 µg/mL in test [1] of 4%.
Same read-out and setting: in the case of `Cc1cc(C(OCC(O)CNc2nnn[nH]2)c2ccncc2)c2cc(Br)ccc2n1` (stereo unspecified) it was 20%.
Still for that read-out and setting: in the case of `Cc1cc(C(OCC(O)Cn2ccc(C)n2)c2ccncc2)c2cc(Br)ccc2n1` (stereo unspecified) it was 8%; in that of `Cc1cc(C(OCC(O)Cn2ccnc2)c2ccncc2)c2cc(Br)ccc2n1` (stereo unspecified), 7%.
The same measure, in the same setting: for `Cc1cc(C(OCC(O)CNc2ncn[nH]2)c2ccncc2)c2cc(Br)ccc2n1` (stereo in doubt; 12) [1-(1H-1,2,4-TRIAZOL-5-YLAMINO)-3-((6-BROMO-2-METHYLQUINOLIN-4-YL)(PYRIDIN-4-YL)METHOXY)PROPAN-2-OL (STRUCTURAL MIX)] the value was 22%; for `OC(COC(c1ccccc1)c1cccc2ccccc12)CN1CCN(c2ccc(F)cc2)CC1` (stereo unspecified), 14%.
`COc1ccccc1N1CCN(CC(O)COC(c2ccccc2)c2cccc3ccccc23)CC1` (stereo unspecified): the values for the viability at 1 µg/mL in the test with U-937 [2] and in the test on U-937 [3] were 81% and 64%, respectively. Moreover, the viability at 10 µg/mL in the test on U-937 [4] came to 81%; with U-937 [5], 62%. In test [1], the inhibition at 6.25 µg/mL was 90%.
For `OC(COC(c1ccccc1)c1cccc2ccccc12)CN1CCN(C(c2ccccc2)c2ccccc2)CC1` (stereo unspecified), the viability at 1 µg/mL with U-937 [2] was found to be 93%; in the test on U-937 [3], 79%. In addition, the viability at 10 µg/mL in the test on U-937 [4] came to 74%; with U-937 [5], 70%. In test [1], at 6.25 µg/mL the inhibition was 98%.
`OC(COC(c1ccccc1)c1cccc2ccccc12)CN1CCN(c2cccc(C(F)(F)F)c2)CC1` (stereo unspecified) yielded an inhibition at 6.25 µg/mL in test [1] of 11%.
`Cc1cc(C(OCC(O)Cn2cncn2)c2ccncc2)c2cc(Br)ccc2n1` (stereo unspecified) gave an inhibition at 6.25 µg/mL in test [1] of 10%.
Same read-out and setting: in the case of `OC(COC(c1ccccc1)c1cccc2ccccc12)CN1CCN(c2ccccn2)CC1` (stereo unspecified) it was 23%.
As to `OC(COC(c1ccccc1)c1cccc2ccccc12)CN1CCN(Cc2ccccc2)CC1` (stereo unspecified), the figures for the viability at 1 µg/mL in the test with U-937 [2] and in the test with U-937 [3] were 77% and 71%, respectively. Further, the viability at 10 µg/mL in the test with U-937 [4] is 77%; with U-937 [5], 74%. In test [1], this compound yielded an inhibition at 6.25 µg/mL of 91%.
